In assay [1] the target is D(1A) dopamine receptor (Rattus norvegicus, UniProt P18901). The assay can be described thus: Relative affinity for Dopamine receptor D1 in striatum using [3H]SCH-23390. In kind it is tissue-based. The procedure, abridged:
(§1)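 Radioligand competition binding was run per earlier published conditions. Inhibition was screened at 100 nM and 10 µM. Incubated tubes were filtered through glass-fibre filters on a vacuum manifold. Nonspecific binding was counts bound in the presence of a saturating concentration of an established competing ligand. Reference drugs were run in parallel as positive controls.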

For assay [2], the target named is Sodium-dependent dopamine transporter (Rattus norvegicus, UniProt P23977). The assay can be described thus: relative affinity against dopamine transporter using WIN-35428 as radioligand. The procedure, abridged:
as §1

The target of assay [3] is Glutamate NMDA receptor. The assay can be described thus: relative affinity against N-methyl-D-aspartate glutamate receptor in caudate using [3H](+)-MK-801 as radioligand. In kind it is protein-complex assay. The procedure, abridged:
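Tubes incubated under the specified conditions, then filtered on glass-fibre filters and counted. Nonspecific binding taken as cpm bound with a saturating concentration of an established competing ligand. Reference drugs run in parallel as positive controls.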

For assay [4], the target named is D(3) dopamine receptor (Rattus norvegicus, UniProt P19020). Description: relative affinity against Dopamine receptor D3 in ventral striatum using [3H](+)-7-OH-DPAT as radioligand. In kind it is tissue-based. The procedure, abridged: as §1
D(3) dopamine receptor, sequence (P19020 whole entry): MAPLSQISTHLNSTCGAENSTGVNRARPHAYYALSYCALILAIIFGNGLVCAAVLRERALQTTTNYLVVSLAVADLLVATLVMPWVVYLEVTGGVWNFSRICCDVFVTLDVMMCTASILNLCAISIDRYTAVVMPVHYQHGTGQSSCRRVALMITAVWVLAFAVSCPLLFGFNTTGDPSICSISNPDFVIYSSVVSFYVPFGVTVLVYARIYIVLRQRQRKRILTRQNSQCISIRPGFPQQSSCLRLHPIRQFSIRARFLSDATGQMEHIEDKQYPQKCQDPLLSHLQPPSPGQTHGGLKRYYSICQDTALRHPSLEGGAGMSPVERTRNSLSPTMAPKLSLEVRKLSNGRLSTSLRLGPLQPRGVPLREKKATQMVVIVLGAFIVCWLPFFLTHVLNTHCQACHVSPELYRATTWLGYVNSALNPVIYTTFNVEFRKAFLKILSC
The target of assay [5] is Sodium-dependent serotonin transporter (Rattus norvegicus, UniProt P31652). Description: relative affinity against serotonin transporter using RTI-55 as radioligand. The procedure, abridged: as §1
Sodium-dependent serotonin transporter, sequence (P31652 whole entry): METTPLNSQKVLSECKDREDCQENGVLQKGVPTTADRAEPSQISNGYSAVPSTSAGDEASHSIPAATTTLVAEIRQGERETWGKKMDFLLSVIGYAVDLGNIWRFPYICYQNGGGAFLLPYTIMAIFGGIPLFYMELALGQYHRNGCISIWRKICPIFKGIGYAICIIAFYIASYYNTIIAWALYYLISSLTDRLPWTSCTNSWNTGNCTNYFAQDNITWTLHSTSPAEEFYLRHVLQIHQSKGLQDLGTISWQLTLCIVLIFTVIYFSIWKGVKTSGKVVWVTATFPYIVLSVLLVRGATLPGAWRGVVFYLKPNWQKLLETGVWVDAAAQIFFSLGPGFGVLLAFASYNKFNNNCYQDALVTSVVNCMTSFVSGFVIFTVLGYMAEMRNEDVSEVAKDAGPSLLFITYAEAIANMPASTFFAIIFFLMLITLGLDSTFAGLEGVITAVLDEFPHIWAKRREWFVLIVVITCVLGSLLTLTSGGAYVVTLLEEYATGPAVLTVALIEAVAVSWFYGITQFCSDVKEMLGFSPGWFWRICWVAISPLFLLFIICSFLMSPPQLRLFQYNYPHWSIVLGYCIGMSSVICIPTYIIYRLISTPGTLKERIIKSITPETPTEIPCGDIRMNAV
The target of assay [6] is D(2) dopamine receptor (Rattus norvegicus, UniProt P61169). The assay can be described thus: relative affinity against Dopamine receptor D2 in striatum using [3H]YM-09151-2 as radioligand. In kind it is tissue-based. A digest of the protocol: as §1
D(2) dopamine receptor, sequence (P61169 whole entry): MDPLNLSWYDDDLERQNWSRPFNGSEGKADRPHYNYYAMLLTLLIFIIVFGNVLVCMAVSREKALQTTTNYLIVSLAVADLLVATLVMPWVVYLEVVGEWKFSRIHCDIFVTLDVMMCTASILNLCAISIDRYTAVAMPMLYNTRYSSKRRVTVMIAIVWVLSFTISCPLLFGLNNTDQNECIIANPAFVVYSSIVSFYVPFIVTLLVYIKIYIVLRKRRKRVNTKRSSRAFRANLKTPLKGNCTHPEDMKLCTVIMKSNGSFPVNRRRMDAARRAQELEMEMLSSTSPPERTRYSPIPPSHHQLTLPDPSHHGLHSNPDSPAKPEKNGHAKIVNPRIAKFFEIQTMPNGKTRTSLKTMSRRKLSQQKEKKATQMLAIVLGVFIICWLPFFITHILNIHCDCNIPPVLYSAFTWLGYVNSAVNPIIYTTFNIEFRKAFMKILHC
In assay [7] the target is Kappa-type opioid receptor (Rattus norvegicus, UniProt P34975). The assay can be described thus: relative affinity against Opioid receptor kappa 1 in insular Ctx using [3H]U-69593 as radioligand.
Kappa-type opioid receptor, sequence (P34975 whole entry): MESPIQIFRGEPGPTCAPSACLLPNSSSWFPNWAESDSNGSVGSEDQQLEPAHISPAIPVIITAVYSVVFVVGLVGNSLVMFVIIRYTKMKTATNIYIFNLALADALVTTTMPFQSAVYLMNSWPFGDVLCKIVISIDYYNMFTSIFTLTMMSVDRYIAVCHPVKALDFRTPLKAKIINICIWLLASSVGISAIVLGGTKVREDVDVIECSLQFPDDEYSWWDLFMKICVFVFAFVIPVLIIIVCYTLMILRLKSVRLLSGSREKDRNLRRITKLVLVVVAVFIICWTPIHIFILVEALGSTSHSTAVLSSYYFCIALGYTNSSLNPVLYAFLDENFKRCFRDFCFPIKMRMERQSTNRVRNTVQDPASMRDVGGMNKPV
Assay [8] has as its target Mu-type opioid receptor (Rattus norvegicus, UniProt P33535). Description: Relative affinity against Opioid receptor mu 1 in thalamus using [3H]DAMGO as radioligand. In kind it is tissue-based. A digest of the protocol:
as §1

Mu-type opioid receptor, sequence (P33535 whole entry): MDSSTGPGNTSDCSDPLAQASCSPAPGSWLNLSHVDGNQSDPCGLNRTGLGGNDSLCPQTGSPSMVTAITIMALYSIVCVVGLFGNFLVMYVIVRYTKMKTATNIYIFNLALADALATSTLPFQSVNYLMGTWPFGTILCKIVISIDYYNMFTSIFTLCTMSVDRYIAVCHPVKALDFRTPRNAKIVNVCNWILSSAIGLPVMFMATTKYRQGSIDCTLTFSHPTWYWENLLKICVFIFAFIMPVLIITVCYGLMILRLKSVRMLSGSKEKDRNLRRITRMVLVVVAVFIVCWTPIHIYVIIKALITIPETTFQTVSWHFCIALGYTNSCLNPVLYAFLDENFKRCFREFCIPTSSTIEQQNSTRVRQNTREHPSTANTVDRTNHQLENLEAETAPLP
D(1A) dopamine receptor, sequence (P18901 whole entry): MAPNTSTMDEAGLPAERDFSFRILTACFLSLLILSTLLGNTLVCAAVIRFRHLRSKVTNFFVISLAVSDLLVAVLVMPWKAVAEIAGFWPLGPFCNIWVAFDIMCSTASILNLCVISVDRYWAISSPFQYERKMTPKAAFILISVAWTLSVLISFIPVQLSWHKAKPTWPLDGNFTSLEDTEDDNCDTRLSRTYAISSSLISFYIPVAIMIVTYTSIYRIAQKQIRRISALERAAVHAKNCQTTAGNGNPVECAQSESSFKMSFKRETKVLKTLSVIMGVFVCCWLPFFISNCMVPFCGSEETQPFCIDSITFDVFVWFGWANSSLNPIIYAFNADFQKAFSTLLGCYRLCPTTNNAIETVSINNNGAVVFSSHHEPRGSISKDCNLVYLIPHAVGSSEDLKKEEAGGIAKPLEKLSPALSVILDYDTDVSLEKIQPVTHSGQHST
Sodium-dependent dopamine transporter, sequence (P23977 whole entry): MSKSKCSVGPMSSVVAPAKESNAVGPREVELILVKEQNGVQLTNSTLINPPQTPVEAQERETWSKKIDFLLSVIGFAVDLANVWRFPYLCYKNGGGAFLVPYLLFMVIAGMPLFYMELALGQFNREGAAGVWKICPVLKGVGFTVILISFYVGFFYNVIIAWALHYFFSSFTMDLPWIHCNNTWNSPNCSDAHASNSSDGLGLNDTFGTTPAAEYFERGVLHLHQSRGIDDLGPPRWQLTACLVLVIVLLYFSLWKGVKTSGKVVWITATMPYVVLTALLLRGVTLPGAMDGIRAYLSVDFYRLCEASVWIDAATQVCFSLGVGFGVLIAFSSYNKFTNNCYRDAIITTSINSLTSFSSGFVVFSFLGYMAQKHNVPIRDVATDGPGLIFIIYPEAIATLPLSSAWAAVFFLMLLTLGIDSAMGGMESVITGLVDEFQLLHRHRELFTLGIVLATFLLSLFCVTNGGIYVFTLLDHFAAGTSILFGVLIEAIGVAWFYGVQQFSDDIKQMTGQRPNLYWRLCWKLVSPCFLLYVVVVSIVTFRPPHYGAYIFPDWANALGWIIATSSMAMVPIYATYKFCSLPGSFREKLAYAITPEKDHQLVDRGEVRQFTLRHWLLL

In general, IC50 refers to the concentration at which inhibition is half-maximal. For `CC[C@H]1C[C@@H]2C[C@H]3c4[nH]c5ccc(OC)cc5c4CCN(C2)[C@@H]13` [IBOGAINE], the IC50 is over 10 µM in assay [1]; 4110 nM in assay [2]; 5.2 µM in assay [3]; over 10000 nM in assay [4]; 590 nM in assay [5]; over 10 µM in assay [6].

As to `CCN1CCc2c(sc3ccccc23)C(c2ccc(Cl)c(Cl)c2)C1` (stereo not drawn), the IC50 in assay [1] was found to be 70 µM; in assay [7] it was 15.9 µM; in assay [2], 250 nM; in assay [3] it was 81 µM; in assay [4] it was 2000 nM; in assay [8], 54.5 µM. The half-inhibitory concentration (IC50) in assay [5] is 1200 nM; in assay [6], 5 µM.

Regarding `CCN1CCc2c(sc3ccccc23)C(c2ccccc2)C1` (stereo not drawn), the IC50 in assay [1] is 3 µM; in assay [7] it was 1.3 µM; in assay [2] it was 140 nM; in assay [3] it was 42 µM; in assay [4] it was 600 nM; in assay [8], 2.2 µM. Moreover, the IC50 in assay [5] amounted to 300 nM; in assay [6] it was 5 µM.

Turning to `CN1CCc2c([nH]c3ccccc23)C(c2ccccc2)C1` (stereo not drawn), the IC50 stood at 20 µM in assay [1]; 21.2 µM in assay [7]; 180 nM in assay [2]; 4200 nM in assay [4]; 3.1 µM in assay [8]; 190 nM in assay [5]. In assay [6], this molecule returned an IC50 of 27.2 µM.

`COc1cc2c(cc1OC)C(c1ccccc1)CN(C)CC2` (stereo not drawn) registered an IC50 in assay [1] of 0.491 µM.

Consider `CCN1CCc2c(sc3ccccc23)C(c2cccc(Br)c2)C1` (stereo not drawn), for which the half-maximal inhibitory concentration (IC50) in assay [1] was 5 µM; in assay [7], 12.5 µM; in assay [2], 210 nM; in assay [3] it was 46.6 µM; in assay [4] it was 2000 nM; in assay [8] it was 5 µM. In addition, the IC50 in assay [5] turned out to be 4300 nM; in assay [6] it was 3.5 µM.

Turning to `CC[C@@H]1CC2C[C@@H]3c4[nH]c5ccc(O)cc5c4CCN(C2)C13`, the IC50 in assay [1] was over 10 µM; in assay [7], 4.24 µM; in assay [3], 31.4 µM; in assay [4], over 10000 nM; in assay [8], 0.16 µM; in assay [5], 40 nM. This molecule gave an IC50 in assay [6] of over 10 µM.

Turning to `CCN1CCc2c(sc3ccccc23)C(c2cccc([N+](=O)[O-])c2)C1` (stereo not drawn), the IC50 in assay [1] was 5 µM; in assay [7] it was 16.2 µM; in assay [2] it was 250 nM; in assay [3] it was 32 µM; in assay [4] it was 600 nM; in assay [8] it was 3.1 µM. The half-maximal inhibitory concentration (IC50) in assay [5] was 1100 nM; in assay [6], 3.1 µM.
